In ChEMBL document CHEMBL1177636, “Optimization of isochromanone based urotensin II receptor agonists” (Bioorg Med Chem, 2010):
Calls of active or inactive are those of the source. The calls are words filed in the database; no cut-off is given here.

Experiments:
Assay type in all cases: functional, cell-based
Urotensin-2 receptor = target: T1, Urotensin-2 receptor (Homo sapiens, UniProt Q9UKP6); assay: (§1) Agonist activity against human urotensin 2 receptor expressed in […] cells assessed as beta-galactosidase activity after 5 days by R-SAT assay
T1 sequence (Q9UKP6 whole entry): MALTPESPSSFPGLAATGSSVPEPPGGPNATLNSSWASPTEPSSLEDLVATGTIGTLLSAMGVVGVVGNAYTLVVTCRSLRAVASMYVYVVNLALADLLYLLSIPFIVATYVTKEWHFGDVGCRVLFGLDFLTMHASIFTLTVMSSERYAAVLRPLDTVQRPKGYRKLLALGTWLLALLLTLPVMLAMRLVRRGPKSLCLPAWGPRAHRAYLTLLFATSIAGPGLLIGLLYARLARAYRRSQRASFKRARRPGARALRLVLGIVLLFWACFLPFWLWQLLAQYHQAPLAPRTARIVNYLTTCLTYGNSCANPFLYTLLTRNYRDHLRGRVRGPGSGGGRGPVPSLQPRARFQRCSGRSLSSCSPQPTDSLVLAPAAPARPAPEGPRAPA
Procedure, shortened: (§2)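 R-SAT in NIH-3T3 cells grown to 80% confluence in DMEM with 10% bovine calf serum, then transfected for 18 h with human UII receptor plus a β-galactosidase marker. Cells were frozen and thawed into DMEM with 0.4% calf serum and 30% UltraCulture, then incubated with compound for 5 days in 5% CO₂. Reporter read at 420 nm. Eight doses in triplicate, 2–5 EC₅₀ determinations, reported as mean ± SD; efficacy normalized to UII = 100%.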

[1] = target: T2, Urotensin-2 receptor (Homo sapiens) (UniProt Q9UKP6); assay: Agonist activity against human urotensin 2 receptor expressed in […] cells assessed as beta-galactosidase activity after 5 days by R-SAT assay relative to Urotensin-2; procedure, shortened: as §2
T2 sequence (whole entry): T1 sequence (Q9UKP6 whole entry)

[2] = target: T2, Urotensin-2 receptor (Homo sapiens); assay: as §1; procedure, shortened: as §2
[3] = target: Somatostatin receptor type 1 (Homo sapiens) (UniProt P30872); assay: Agonist activity against human SST1 receptor expressed in […] cells assessed as beta-galactosidase activity at 3 uM after 5 days by R-SAT assay
[4] = target: Somatostatin receptor type 4 (Homo sapiens) (UniProt P31391); assay: Agonist activity against human SST4 receptor expressed in […] cells assessed as beta-galactosidase activity at 3 uM after 5 days by R-SAT assay
Somatostatin receptor type 4 (Homo sapiens), sequence (P31391 whole entry): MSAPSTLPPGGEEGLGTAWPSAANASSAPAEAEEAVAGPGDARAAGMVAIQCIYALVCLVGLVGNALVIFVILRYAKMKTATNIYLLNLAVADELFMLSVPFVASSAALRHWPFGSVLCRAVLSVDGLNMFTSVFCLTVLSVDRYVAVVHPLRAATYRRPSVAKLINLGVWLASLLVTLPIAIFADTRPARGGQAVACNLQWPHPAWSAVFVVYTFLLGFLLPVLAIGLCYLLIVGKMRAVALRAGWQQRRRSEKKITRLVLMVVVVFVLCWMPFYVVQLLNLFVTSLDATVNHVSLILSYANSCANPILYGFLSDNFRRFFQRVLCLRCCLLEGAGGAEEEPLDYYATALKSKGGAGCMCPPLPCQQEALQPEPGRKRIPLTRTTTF

Somatostatin receptor type 1 (Homo sapiens), sequence (P30872 whole entry): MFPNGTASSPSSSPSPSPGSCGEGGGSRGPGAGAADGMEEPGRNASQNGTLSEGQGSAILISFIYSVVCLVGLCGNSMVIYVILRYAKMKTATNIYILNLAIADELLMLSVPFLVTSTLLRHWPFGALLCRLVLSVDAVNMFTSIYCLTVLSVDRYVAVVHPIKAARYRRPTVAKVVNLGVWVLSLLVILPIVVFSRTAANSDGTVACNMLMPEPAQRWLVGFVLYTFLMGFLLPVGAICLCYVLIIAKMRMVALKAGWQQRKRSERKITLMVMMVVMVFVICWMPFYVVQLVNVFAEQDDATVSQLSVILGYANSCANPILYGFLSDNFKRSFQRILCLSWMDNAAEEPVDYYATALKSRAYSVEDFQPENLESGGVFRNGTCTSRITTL

| SMILES | EC50 (Urotensin-2 receptor) [nM] | Efficacy [1] | pEC50 [2] | Activity [3] | Activity [4] [%] |
| --- | --- | --- | --- | --- | --- |
| COc1cccc(C2(CCN(C)C)Cc3cc(C)c(C)cc3C(=O)O2)c1 (stereo unspecified) | 2880 | 149% |  |  |  |
| Cc1cc2c(cc1C)C(=O)OC(CCN(C)C)(c1ccc3ccccc3c1)C2 (stereo unspecified) | 148 | 126% |  |  |  |
| CNCCC1(c2ccc(Cl)cc2)Cc2ccccc2C(=O)O1 (stereo unspecified) | 1950 | 46% |  |  |  |
| C=CCN(CC=C)c1cccc(C2(CCN(C)C)Cc3ccccc3C(=O)O2)c1 (stereo unspecified) | 2400 | 55% |  |  |  |
| CN(C)CCC1(c2cccc(-c3ccccc3)c2)Cc2ccccc2C(=O)O1 (stereo unspecified) | 1410 | 50% |  |  |  |
| COc1ccc2c(c1C)CC(CCN(C)C)(c1ccc(Cl)cc1)OC2=O (stereo unspecified) | 1740 | 118% |  |  |  |
| CN(C)CCC1(c2ccc(Cl)cc2)Cc2ccc3ccccc3c2C(=O)O1 (stereo unspecified) | 1150 | 124% |  |  |  |
| CN(C)CCC1(c2ccc(Br)cc2)Cc2ccccc2C(=O)O1 (stereo unspecified) | 933 | 127% |  |  |  |
| Cc1cc2c(cc1C)CC(CCN(C)C)(c1ccc(Cl)cc1)OC2 (stereo unspecified) | 692 | 47% |  |  |  |
| CN(C)CCC1(c2ccc(Cl)cc2)Cc2ccccc2C(=O)N1C (stereo unspecified) | 2290 | 152% |  |  |  |
| C=CCN(CC=C)c1ccc(C2(CCN(C)C)Cc3ccccc3C(=O)O2)cc1 (stereo unspecified) |  | inactive | inactive |  |  |
| CN(C)CCC1(c2cccc(Br)c2)Cc2ccccc2C(=O)O1 (stereo unspecified) | 2950 | 68% |  |  |  |
| C=CCN(C)CCC1(c2ccc(Cl)cc2)Cc2ccccc2C(=O)O1 (stereo unspecified) | 4170 | 77% |  |  |  |
| COc1ccc2c(c1)CC(CCN(C)C)(c1ccc(Cl)cc1)OC2=O (stereo unspecified) | 955 | 165% |  |  |  |
| CN(C)CCC1(c2ccc(-c3ccccc3)cc2)Cc2ccccc2C(=O)O1 (stereo unspecified) |  | inactive | inactive |  |  |
| C=CCN(CC=C)c1ccc2c(c1)CC(CCN(C)C)(c1ccc(Cl)cc1)OC2=O (stereo unspecified) | 724 | 132% |  |  |  |
| CN(C)CCC1(c2ccc(Cl)cc2)Cc2cc(-c3ccccc3)ccc2C(=O)O1 (stereo unspecified) |  | inactive | inactive |  |  |
| COc1cc(OC)cc(C2(CCN(C)C)Cc3cc(C)c(C)cc3C(=O)O2)c1 (stereo unspecified) | 5250 | 156% |  |  |  |
| Cc1cc2c(cc1C)C(=O)OC(CCN(C)C)(c1ccc(Cl)c(Cl)c1)C2 (stereo unspecified) | 51.3 | 98% |  | inactive | 31 |
| C[N+](C)(C)CCC1(c2ccc(Cl)cc2)Cc2ccccc2C(=O)O1 (stereo unspecified) | 3800 | 118% |  |  |  |
| Cc1cc2c(cc1C)CC(CCN(C)C)(c1ccc3ccccc3c1)OC2 (stereo unspecified) | 263 | 49% |  |  |  |
| CN(C)CCC1(c2ccc(C#Cc3ccccc3)cc2)Cc2ccccc2C(=O)O1 (stereo unspecified) |  | inactive | inactive |  |  |
| COc1cccc2c1CC(CCN(C)C)(c1ccc(Cl)cc1)N(C)C2=O (stereo unspecified) | 1170 | 151% |  |  |  |
| CN(C)CCC1(c2ccc(Cl)cc2)Cc2ccccc2CO1 (stereo unspecified) | 501 | 110% |  |  |  |
| CN(C)CCC1(c2ccc(Oc3ccccc3)cc2)Cc2ccccc2C(=O)O1 (stereo unspecified) | 1150 | 54% |  |  |  |
| CN(C)CCC1(c2ccc(Cl)c(Cl)c2)Cc2ccccc2C(=O)O1 (stereo unspecified) | 676 | 172% |  |  |  |
| CC(C)N1C(=O)c2ccccc2CC1(CCN(C)C)c1ccc(Cl)cc1 (stereo unspecified) | 2240 | 145% |  |  |  |
